The source of these data is ChEMBL document CHEMBL1149276, “Inhibition of Streptococcus suis adhesion by dendritic galabiose compounds at low nanomolar concentration” (J Med Chem, 2004).

In general, MIC refers to the least concentration at which growth counts as inhibited. As a reminder, the pIC50 is the IC50 on a negative log10 scale, so that one unit is a factor of ten. Read a low pIC50 as a large IC50.

Experiment [1] has as its system Streptococcus suis. Description: Inhibition of Streptococcus suis 836 mediated hemagglutinination of human erythrocytes. The experiment is classed as functional. In short, it runs like this:
(§1)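 S. suis grown in THY broth at 37 °C without shaking. Twofold dilutions of galabiose compound were preincubated with equal volumes of bacteria for 5 min at room temperature. Then 5% sialidase-treated human erythrocytes were added. After 1 h on ice, agglutination was scored visually. MIC was taken as the lowest concentration giving complete inhibition.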

Experiment [2] deals with Streptococcus suis. Description: Relative potency for against treptococcus suis 628 binding to pigeon ovomucoid by surface plasmon resonance assay measured as IC50 for monovalent galobiose compound to the multivalent compound. It is filed as functional. In short, it runs like this:
(§2)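 SPR competition format. S. suis was cultured in THY broth at 37 °C without shaking. Bacteria were incubated 5 min with inhibitor dilutions in HBS-P buffer, then injected over the sensor chip. The surface was regenerated with 10 mM NaOH between injections. Data from repeated experiments were normalized 0–100 to build inhibition curves. Line 7 expresses potency relative to the monovalent reference.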

For experiment [3], the system named is Streptococcus suis. Description: Inhibition of Streptococcus suis 628 binding to pigeon ovomucoid by surface plasmon resonance assay. The experiment is classed as functional, organism-based. The method, boiled down:
as §2
In general terms: In SPR one partner is held on a chip, and binding of the other changes the refractive index at the surface.

Experiment [4] has as its system Streptococcus suis. Description: Inhibition of Streptococcus suis 628 mediated hemagglutinination of human erythrocytes. It is filed as functional. In short, it runs like this:
as §1

In experiment [5] the test system is Streptococcus suis. Put plainly: Relative potency against Streptococcus suis 836 mediated hemagglutinination of human erythrocytes measured as IC50 for monovalent galobiose compound to the multivalent compound. The experiment is classed as functional. The method, boiled down:
(§3)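 Hemagglutination MIC read-out. Bacteria (THY broth, 37 °C, static) were preincubated 5 min at room temperature with twofold inhibitor dilutions. Sialidase-treated 5% human erythrocytes were added and agglutination was scored visually after 1 h on ice. Potency is expressed relative to the monovalent reference galabioside.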

Experiment [6] relates to Streptococcus suis. Description: Relative potency against Streptococcus suis 628 mediated hemagglutinination of human erythrocytes measured as IC50 for monovalent galobiose compound to the multivalent compound. It is filed as functional. In short, it runs like this: as §3
The test system of experiment [7] is Streptococcus suis. Description: Inhibition of Streptococcus suis 628 binding to pigeon ovomucoid by ELISA. It is filed as functional, organism-based.

Molecules are shown by their SMILES. pIC50: −log10 of the molar value. ≈ marks a conversion by molar mass, not a printed value.

Regarding `COC(=O)c1cc(OCCNC(=O)COCC(=O)NCCCO[C@@H]2O[C@H](CO)[C@H](O[C@H]3O[C@H](CO)[C@H](O)[C@H](O)[C@H]3O)[C@H](O)[C@H]2O)cc(OCCNC(=O)COCC(=O)NCCCO[C@@H]2O[C@H](CO)[C@H](O[C@H]3O[C@H](CO)[C@H](O)[C@H](O)[C@H]3O)[C@H](O)[C@H]2O)c1`, the values for the MIC against Streptococcus suis [1] and in the experiment on Streptococcus suis [4] were 0.07 µM (≈ 0.0874 µg/mL) and 0.006 µM (≈ 0.0075 µg/mL), respectively. The “Ratio IC50” value in the experiment on Streptococcus suis [2] is reported as 8; in the experiment on Streptococcus suis [5] it was 22; in the experiment with Streptococcus suis [6], 150. In addition, the pIC50 in the experiment on Streptococcus suis [3] is 6.63.

As for `O=C(COCC(=O)NCCCO[C@@H]1O[C@H](CO)[C@H](O[C@H]2O[C@H](CO)[C@H](O)[C@H](O)[C@H]2O)[C@H](O)[C@H]1O)NCC#Cc1ccc(C#CCNC(=O)COCC(=O)NCCCO[C@@H]2O[C@H](CO)[C@H](O[C@H]3O[C@H](CO)[C@H](O)[C@H](O)[C@H]3O)[C@H](O)[C@H]2O)cc1`, the figures for the MIC in the experiment on Streptococcus suis [1] and with Streptococcus suis [4] were 0.09 µM (≈ 0.106 µg/mL) and 0.007 µM (≈ 0.00825 µg/mL), respectively. Besides, the entries for the “Ratio IC50” value in the experiment with Streptococcus suis [2], in the experiment with Streptococcus suis [5] and in the experiment on Streptococcus suis [6] were 6, 18 and 128, respectively. The compound also showed a negative logarithm of the IC50 (pIC50) in the experiment on Streptococcus suis [3] of 6.51.

As for `COC(=O)c1cc(OCCNC(=O)c2cc(OCCNC(=O)COCC(=O)NCCCO[C@@H]3O[C@H](CO)[C@H](O[C@H]4O[C@H](CO)[C@H](O)[C@H](O)[C@H]4O)[C@H](O)[C@H]3O)cc(OCCNC(=O)COCC(=O)NCCCO[C@@H]3O[C@H](CO)[C@H](O[C@H]4O[C@H](CO)[C@H](O)[C@H](O)[C@H]4O)[C@H](O)[C@H]3O)c2)cc(OCCNC(=O)c2cc(OCCNC(=O)COCC(=O)NCCCO[C@@H]3O[C@H](CO)[C@H](O[C@H]4O[C@H](CO)[C@H](O)[C@H](O)[C@H]4O)[C@H](O)[C@H]3O)cc(OCCNC(=O)COCC(=O)NCCCO[C@@H]3O[C@H](CO)[C@H](O[C@H]4O[C@H](CO)[C@H](O)[C@H](O)[C@H]4O)[C@H](O)[C@H]3O)c2)c1`, the minimum inhibitory concentration (MIC) against Streptococcus suis [1] is 0.04 µM (≈ 0.108 µg/mL); with Streptococcus suis [4] it was 0.002 µM (≈ 0.00538 µg/mL). Further, the “Ratio IC50” value with Streptococcus suis [2] is 256; in the experiment with Streptococcus suis [5], 40; in the experiment with Streptococcus suis [6] it was 450. For the same compound, in the experiment on Streptococcus suis [3], the negative-log IC50 (pIC50) was 8.15.

On to `COC(=O)c1cccc(OCCNC(=O)COCC(=O)NCCCO[C@@H]2O[C@H](CO)[C@H](O[C@H]3O[C@H](CO)[C@H](O)[C@H](O)[C@H]3O)[C@H](O)[C@H]2O)c1`, for which the MIC against Streptococcus suis [1] worked out at 1.6 µM (≈ 1.11 µg/mL); against Streptococcus suis [4], 0.9 µM (≈ 0.623 µg/mL). The results for the pIC50 in the experiment on Streptococcus suis [3] and with Streptococcus suis [7] were 5.74 and 4.35, respectively.

For the compound `O=C(CCN(CCNC(=O)CCN(CCC(=O)NCCN(CCC(=O)NCCNC(=O)COCC(=O)NCCCO[C@@H]1O[C@H](CO)[C@H](O[C@H]2O[C@H](CO)[C@H](O)[C@H](O)[C@H]2O)[C@H](O)[C@H]1O)CCC(=O)NCCNC(=O)COCC(=O)NCCCO[C@@H]1O[C@H](CO)[C@H](O[C@H]2O[C@H](CO)[C@H](O)[C@H](O)[C@H]2O)[C@H](O)[C@H]1O)CCN(CCC(=O)NCCN(CCC(=O)NCCNC(=O)COCC(=O)NCCCO[C@@H]1O[C@H](CO)[C@H](O[C@H]2O[C@H](CO)[C@H](O)[C@H](O)[C@H]2O)[C@H](O)[C@H]1O)CCC(=O)NCCNC(=O)COCC(=O)NCCCO[C@@H]1O[C@H](CO)[C@H](O[C@H]2O[C@H](CO)[C@H](O)[C@H](O)[C@H]2O)[C@H](O)[C@H]1O)CCC(=O)NCCN(CCC(=O)NCCNC(=O)COCC(=O)NCCCO[C@@H]1O[C@H](CO)[C@H](O[C@H]2O[C@H](CO)[C@H](O)[C@H](O)[C@H]2O)[C@H](O)[C@H]1O)CCC(=O)NCCNC(=O)COCC(=O)NCCCO[C@@H]1O[C@H](CO)[C@H](O[C@H]2O[C@H](CO)[C@H](O)[C@H](O)[C@H]2O)[C@H](O)[C@H]1O)CCC(=O)NCCNC(=O)COCC(=O)NCCCO[C@@H]1O[C@H](CO)[C@H](O[C@H]2O[C@H](CO)[C@H](O)[C@H](O)[C@H]2O)[C@H](O)[C@H]1O)NCCNC(=O)COCC(=O)NCCCO[C@@H]1O[C@H](CO)[C@H](O[C@H]2O[C@H](CO)[C@H](O)[C@H](O)[C@H]2O)[C@H](O)[C@H]1O`, the minimum inhibitory concentration (MIC) against Streptococcus suis [1] turned out to be 0.002 µM (≈ 0.0108 µg/mL); in the experiment with Streptococcus suis [4] it was 0.0003 µM (≈ 0.00162 µg/mL). Moreover, the “Ratio IC50” value in the experiment with Streptococcus suis [2] amounted to 256; in the experiment on Streptococcus suis [5] it was 800; in the experiment on Streptococcus suis [6], 3000. This compound showed a pIC50 in the experiment with Streptococcus suis [3] of 8.15.

On to `COC(=O)c1cc(OCCNC(=O)COCC(=O)NCCCOCCOCCOCCCNC(=O)COCC(=O)NCCCO[C@@H]2O[C@H](CO)[C@H](O[C@H]3O[C@H](CO)[C@H](O)[C@H](O)[C@H]3O)[C@H](O)[C@H]2O)cc(OCCNC(=O)COCC(=O)NCCCOCCOCCOCCCNC(=O)COCC(=O)NCCCO[C@@H]2O[C@H](CO)[C@H](O[C@H]3O[C@H](CO)[C@H](O)[C@H](O)[C@H]3O)[C@H](O)[C@H]2O)c1`, for which the minimum inhibitory concentration (MIC) with Streptococcus suis [1] stood at 0.1 µM (≈ 0.189 µg/mL); in the experiment with Streptococcus suis [4], 0.009 µM (≈ 0.017 µg/mL). Further, the entries for the “Ratio IC50” value in the experiment with Streptococcus suis [2], in the experiment with Streptococcus suis [5] and in the experiment with Streptococcus suis [6] were 12, 16 and 100, respectively. In the experiment with Streptococcus suis [3], this compound had a pIC50 of 6.81.

Regarding `O=C(COCC(=O)NCCCO[C@@H]1O[C@H](CO)[C@H](O[C@H]2O[C@H](CO)[C@H](O)[C@H](O)[C@H]2O)[C@H](O)[C@H]1O)NCC#Cc1cccc(C#CCNC(=O)COCC(=O)NCCCO[C@@H]2O[C@H](CO)[C@H](O[C@H]3O[C@H](CO)[C@H](O)[C@H](O)[C@H]3O)[C@H](O)[C@H]2O)c1`, the MIC against Streptococcus suis [1] stood at 0.05 µM (≈ 0.059 µg/mL); in the experiment with Streptococcus suis [4] it was 0.004 µM (≈ 0.00472 µg/mL). Also, the “Ratio IC50” value in the experiment on Streptococcus suis [2] is 6; with Streptococcus suis [5], 32; in the experiment on Streptococcus suis [6], 225. This compound also showed a negative logarithm of the IC50 (pIC50) in the experiment on Streptococcus suis [3] of 6.53.
